Measurements taken from ChEMBL document CHEMBL1671834, “Novel 3-aryl indoles as progesterone receptor antagonists for uterine fibroids” (ACS Med Chem Lett, 2011).

Key:
[1] = target: T1, Mineralocorticoid receptor (Homo sapiens) (UniProt P08235); test: Antagonist activity at human mineralocorticoid receptor expressed in HEK293 cells assessed as inhibition of […]-induced transcriptional activity by GRE-driven luciferase reporter gene assay relative to untreated control; assay type: functional, cell-based; set-up: concentration or dose not given beside the values; settings: concentration not given here
T1 sequence (whole entry): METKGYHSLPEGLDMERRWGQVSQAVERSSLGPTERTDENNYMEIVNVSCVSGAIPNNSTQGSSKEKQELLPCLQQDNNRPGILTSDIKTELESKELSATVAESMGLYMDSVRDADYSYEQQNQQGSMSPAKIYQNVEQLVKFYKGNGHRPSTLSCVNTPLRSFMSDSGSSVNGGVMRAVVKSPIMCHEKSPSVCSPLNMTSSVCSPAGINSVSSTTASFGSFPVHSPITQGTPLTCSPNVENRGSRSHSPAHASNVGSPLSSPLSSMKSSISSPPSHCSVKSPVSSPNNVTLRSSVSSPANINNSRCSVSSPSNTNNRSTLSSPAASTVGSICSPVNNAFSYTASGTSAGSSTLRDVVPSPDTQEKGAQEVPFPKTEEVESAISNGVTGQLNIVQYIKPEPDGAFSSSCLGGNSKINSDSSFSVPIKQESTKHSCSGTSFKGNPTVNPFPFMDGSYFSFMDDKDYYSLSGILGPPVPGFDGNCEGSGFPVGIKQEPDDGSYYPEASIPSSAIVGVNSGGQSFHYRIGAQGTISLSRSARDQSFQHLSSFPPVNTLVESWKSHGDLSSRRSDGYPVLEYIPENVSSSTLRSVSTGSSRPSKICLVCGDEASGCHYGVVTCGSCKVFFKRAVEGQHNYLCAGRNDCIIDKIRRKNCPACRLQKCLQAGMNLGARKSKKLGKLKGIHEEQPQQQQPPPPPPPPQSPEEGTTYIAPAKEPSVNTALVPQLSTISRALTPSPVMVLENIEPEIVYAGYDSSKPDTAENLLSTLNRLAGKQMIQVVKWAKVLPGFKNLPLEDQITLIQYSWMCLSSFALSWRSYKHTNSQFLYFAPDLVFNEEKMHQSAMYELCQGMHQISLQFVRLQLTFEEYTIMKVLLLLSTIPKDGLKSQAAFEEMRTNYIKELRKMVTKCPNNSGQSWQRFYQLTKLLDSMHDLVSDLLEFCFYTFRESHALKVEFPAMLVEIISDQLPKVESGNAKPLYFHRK
How it was run: (§1)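 Transcription assay in HEK293 cells cotransfected with full-length human receptor. Values are geometric means of at least duplicate determinations.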

Glucocorticoid receptor = target: T2, Glucocorticoid receptor (Homo sapiens, UniProt P04150); test: Displacement of [3H]methyltrienolone from human glucocorticoid receptor expressed in HEK293 cells; assay type: cell-based
T2 sequence (P04150 whole entry): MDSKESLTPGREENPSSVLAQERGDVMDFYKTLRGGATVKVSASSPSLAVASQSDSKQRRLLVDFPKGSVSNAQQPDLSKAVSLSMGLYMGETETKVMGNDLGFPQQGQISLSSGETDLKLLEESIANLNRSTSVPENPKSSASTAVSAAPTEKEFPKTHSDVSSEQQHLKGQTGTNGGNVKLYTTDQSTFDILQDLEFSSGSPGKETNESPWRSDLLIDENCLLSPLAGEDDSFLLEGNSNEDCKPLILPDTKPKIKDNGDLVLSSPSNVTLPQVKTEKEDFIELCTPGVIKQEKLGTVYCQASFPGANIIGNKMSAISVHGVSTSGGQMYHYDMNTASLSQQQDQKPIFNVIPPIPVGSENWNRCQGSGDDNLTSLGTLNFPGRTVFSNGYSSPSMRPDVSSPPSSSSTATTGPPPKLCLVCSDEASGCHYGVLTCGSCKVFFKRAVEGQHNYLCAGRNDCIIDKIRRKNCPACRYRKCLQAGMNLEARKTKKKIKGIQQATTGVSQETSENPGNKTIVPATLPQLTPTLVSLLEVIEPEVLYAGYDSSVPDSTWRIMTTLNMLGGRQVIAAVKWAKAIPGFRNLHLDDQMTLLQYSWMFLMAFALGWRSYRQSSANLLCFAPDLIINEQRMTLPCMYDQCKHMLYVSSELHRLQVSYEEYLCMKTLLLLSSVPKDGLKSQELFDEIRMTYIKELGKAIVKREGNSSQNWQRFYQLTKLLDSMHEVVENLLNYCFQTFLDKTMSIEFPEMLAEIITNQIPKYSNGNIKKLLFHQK

Androgen receptor = target: T3, Androgen receptor (Homo sapiens, UniProt P10275); test: Displacement of [3H]methyltrienolone from human androgen receptor expressed in HEK293 cells; assay type: cell-based
T3 sequence (P10275 whole entry): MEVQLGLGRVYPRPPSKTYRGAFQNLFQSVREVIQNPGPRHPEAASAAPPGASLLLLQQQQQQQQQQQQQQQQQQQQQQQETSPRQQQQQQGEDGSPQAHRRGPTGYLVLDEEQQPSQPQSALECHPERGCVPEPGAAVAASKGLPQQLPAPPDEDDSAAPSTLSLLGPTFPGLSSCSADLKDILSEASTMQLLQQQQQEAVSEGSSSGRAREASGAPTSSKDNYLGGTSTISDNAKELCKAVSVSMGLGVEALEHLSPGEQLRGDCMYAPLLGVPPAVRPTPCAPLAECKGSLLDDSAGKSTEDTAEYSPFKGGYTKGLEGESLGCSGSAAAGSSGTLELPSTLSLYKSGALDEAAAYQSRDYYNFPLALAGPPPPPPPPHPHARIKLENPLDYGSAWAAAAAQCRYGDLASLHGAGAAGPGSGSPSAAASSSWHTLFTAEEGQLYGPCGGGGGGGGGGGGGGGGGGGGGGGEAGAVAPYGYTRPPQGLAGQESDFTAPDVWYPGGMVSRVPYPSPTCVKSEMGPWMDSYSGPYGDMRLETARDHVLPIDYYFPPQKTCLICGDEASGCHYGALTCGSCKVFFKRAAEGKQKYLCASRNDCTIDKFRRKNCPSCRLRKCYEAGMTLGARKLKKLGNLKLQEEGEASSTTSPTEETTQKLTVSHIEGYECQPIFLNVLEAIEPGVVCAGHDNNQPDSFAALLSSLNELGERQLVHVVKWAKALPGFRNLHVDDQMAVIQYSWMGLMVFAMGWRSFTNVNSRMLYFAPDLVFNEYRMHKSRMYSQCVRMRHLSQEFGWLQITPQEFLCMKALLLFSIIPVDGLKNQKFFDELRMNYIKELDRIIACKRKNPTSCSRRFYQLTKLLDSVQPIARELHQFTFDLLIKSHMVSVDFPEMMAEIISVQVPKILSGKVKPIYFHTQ

[2] = target: T4, Mineralocorticoid receptor (Homo sapiens, UniProt P08235); test: Antagonist activity at human mineralocorticoid receptor expressed in HEK293 cells assessed as inhibition of […]-induced transcriptional activity by GRE-driven luciferase reporter gene assay; assay type: functional, cell-based; how it was run: as §1
T4 sequence (P08235 whole entry): T1 sequence (whole entry)

[3] = Tmax in rat; assay type: ADME, organism-based; settings: in vivo
How it was run: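 Compound given to rats as an oral suspension. Bioavailability, tmax, elimination half-life, volume of distribution and clearance determined.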

Compound	inhibition [1]	Ki (Glucocorticoid receptor)	Ki (Androgen receptor)	IC50 [2]	Tmax [3]
CC(C)n1cc(-c2ccc(C#N)cc2)c2ccc(NS(C)(=O)=O)cc21	36.6%	1530 nM	> 3900 nM	> 10000 nM	–
CC[C@H](C)n1cc(-c2ccc(C#N)cc2)c2ccc(NS(C)(=O)=O)cc21	43.4%	1860 nM	1740 nM	9800 nM	–
Cn1cc(-c2ccc(C#N)cc2)c2ccc(NS(C)(=O)=O)cc21	-2.2%	> 4290 nM	> 4020 nM	> 10000 nM	–
CCn1cc(-c2ccc(C#N)cc2)c2ccc(NS(C)(=O)=O)cc21	23.8%	927 nM	2590 nM	> 10000 nM	–
COc1cc(-c2cn(C(C)C)c3cc(NS(C)(=O)=O)ccc23)ccc1C#N	35.8%	977 nM	490 nM	2420 nM	–

These reach a lower Ki (Glucocorticoid receptor). Values come first.

inhibition [1]	Ki (Glucocorticoid receptor)	Ki (Androgen receptor)	IC50 [2]	Tmax [3]	Compound
76.3%	6.39 nM	220 nM	64.1 nM	–	CC(c1ccc(F)cc1)(c1c[nH]c2c(NS(C)(=O)=O)cccc12)C1CC1 (stereo unspecified)
40.8%	50.2 nM	68.9 nM	> 10000 nM	–	COc1ccc(C(c2ccccc2)c2c[nH]c3ccccc23)cc1 (stereo unspecified)
50.2%	523 nM	648 nM	8150 nM	4 h	CC(C)n1cc(-c2ccc(C#N)c(F)c2)c2ccc(NS(C)(=O)=O)cc21
56%	157 nM	403 nM	> 10000 nM	–	Cc1cc(-c2cn(C(C)C)c3cc(NS(C)(=O)=O)ccc23)ccc1C#N
39.2%	780 nM	2550 nM	> 10000 nM	–	CC[C@@H](C)n1cc(-c2ccc(C#N)cc2)c2ccc(NS(C)(=O)=O)cc21
